Compound activity: PubChem, NMMLSC
In the library only some 2.5% were active in any assay of this set; here they are far more common.
ABCG2 inh = blocks JC-1 efflux by human ABCG2 transporter. IgMXP3 cells, flow cytometry. inhibition, % at 6.6 µM. hit rate 0.1% among 190,000;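 active = inhibition above 80%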;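 also: 0% = DMSO and 100% = nicardipine control wells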
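Test system: IgMXP3 cells (ABCG2) mixed with DDAO far-red-labelled CCRF-Adr cells (ABCB1). Reagent: JC-1 transporter substrate. Compound dosing: single test compound dose, 6.6 µM final. Times: 10 min compound exposure, 25 °C. Detection: flow cytometry of retained JC-1 fluorescence. Read-out basis: efflux inhibition in percent versus controls. Controls: nicardipine and DMSO wells.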
ABCB1 block = blocks JC-1 efflux by human ABCB1 transporter | hit rate 0.067% among 190,000 | AID 1326 | inhibition, % at 6.6 µM | CCRF-Adr cells, flow cytometry; in the data active = inhibition above about 40%;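 also: 0% = vehicle and 100% = reference inhibitor; higher value means more JC-1 retained so stronger ABCB1 efflux block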
MEKK2 mut-MEK5 = signal of MEK5 binding to mutant human MEKK2 PB1 domain; bead flow cytometry, Alexa488-MEK5 binding to MEKK2 mutant; percent response, % at 10 µM; hit rate 0.35% among 290,000; in the data active = percent response above about 24%, passing the limit was not always enough
MEKK2 WT-MEK5 = raises or lowers MEK5 binding to wildtype human MEKK2 PB1 domain; Q9Y2U5; binding response (% of control), % at 10 µM; bead flow cytometry, Alexa488-MEK5 binding to MEKK2 WT; actives lie on both sides; AID 1531; hit rate 1.1% among 290,000; in the data active = binding response below about 67% or above about 130%
Efflux pump mplx = inhibitors of Candida antifungal efflux pumps expressed in yeast; S. cerevisiae Candida pump triplex, Nile Red efflux; inhibition, % at 10 µM; hit rate 0.44% among 330,000;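 active = plate passing quality check with inhibition over a set limit, or well fluorescence over plate mean plus 4 SD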;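 also: Nile Red retained in pooled yeast measured as flow cytometry median fluorescence; 0% = buffer negative control and 100% = Enniatin B positive control; higher means more Nile Red kept so more efflux inhibition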
MEKK3 PB1 HTS = modulators (inhibitors or enhancers) of MEK5 binding to human MEKK3 PB1 domain; hit rate 1.4% among 290,000; Q99759; bead-based flow cytometry, Alexa488-MEK5 binding to MEKK3; actives lie on both sides; 0 = blocked by unlabeled MEK5, 100 = vehicle; binding response (% of control), % at 10 µM; AID 1529;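 active = binding response more than 3 SD above or below the average of its plate-row segment, actives on both sides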;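 also: Alexa488 bead fluorescence after subtracting the streptavidin-only scavenger bead signal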
MEKK2wt confirm = raises or lowers MEK5 binding to wildtype human MEKK2, retest | shares compounds with MEKK3 PB1 HTS | bead flow cytometry, Alexa488-MEK5 binding to MEKK2 WT; actives lie on both sides | binding response (% of control), % at 10 µM | hit rate 2.4% among 5,900 | AID 1892; in the data active = binding response below about 16% or above about 210%; inactive = in between
MEKK2mut confirm = signal of MEK5 binding to mutant human MEKK2, retest; shares compounds with MEKK3 PB1 HTS; bead flow cytometry, Alexa488-MEK5 binding to MEKK2 mutant; percent response, % at 10 µM; hit rate 2% among 5,900; AID 1893; in the data active = percent response mostly above about 71%, no sharp cut-off; inactive = mostly below about 38%;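 also: higher means compound restores mutant binding toward wildtype level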
MEKK3 confirm = MEKK3-MEK5 PB1 inhibition, single concentration confirmation; binding response (% of control), % at 10 µM; hit rate 1.8% among 5,900; bead flow cytometry, Alexa488-MEK5 binding to MEKK3; active compounds read low; AID 1894; shares compounds with MEKK3 PB1 HTS;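 active = binding response below 72% of control, or above a set upper limit, though filed actives all read lower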;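 also: 100% = DMSO only wells and 0% = binding blocked by excess unlabeled MEK5; lower values mean stronger disruption of MEK5 binding to MEKK3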
Numbers without * were called inactive; · = no result shown; ! = not active in a repeat; [ ] = another dose, or the depositor's remark.

SMILES | ABCG2 inh | ABCB1 block | MEKK2 mut-MEK5 | MEKK2 WT-MEK5 | Efflux pump mplx | MEKK3 PB1 HTS | MEKK2wt confirm | MEKK2mut confirm | MEKK3 confirm
OCc1cc(C(O)CNCCCCCCOCCCCc2ccccc2)ccc1O (centres undefined) | 0 | · | 9 | 144*! | 0 | 112 | 120 | 2 | 103
COCC(=O)Nc1nnc(-c2ccc(C(C)(C)C)cc2)s1 | 8 | 0 | 6 | 118 | 0 | 144* | 102 | -14 | 98
COc1ccc(C(=O)Nc2ccccc2C(=O)NCCCn2ccnc2)cc1 | 3 | 0 | 11 | 121 | · | 122* | 111 | 8 | 108
O=S(=O)(/N=C(/Nc1ccc(F)cc1F)c1ccccc1)c1ccc(Br)cc1 | -7 | -1 | -8 | 92 | 0 | 88 | · | · | ·
CC(C(=O)c1ccc(-c2ccccc2)cc1)[n+]1ccccc1 (centres undefined) | 0 | 0 | 0 | 102 | 0 | 98 | · | · | ·
Cc1cc(=O)c2c(C)ccc(C)c2[nH]1 | · | · | -25 | 85 | 0 | 74*[inhibitor] | 103 | 2 | 105
Cc1cc2cc(CNC(=O)c3ccc4c(c3)OCO4)ccc2n1C | 3 | 1 | -19 | -11* | 0 | 65*[inhibitor] | 102 | 4 | 101
Cc1ccc(C(C)C)cc1OCCn1cncn1 | · | · | 8 | 104 | 0 | 99 | · | · | ·
Cc1cc(C(=O)NNC(=S)NC(C)c2ccccc2)c2ccccc2n1 (centres undefined) | -2 | 0 | 9 | 100 | 0 | 105 | · | · | ·
CCCNC(=O)Cc1c(C)oc2ccccc12 | · | · | 32 | 119 | 0 | 130* | 99 | -5 | 99
CC(=O)Nc1ccc(NC(=O)CCOc2ccccc2C)cc1 | · | · | 1 | 104 | 0 | 104 | · | · | ·
O=C(NCCCn1ccnc1)/C(=C\c1cccs1)NC(=O)c1cccs1 | -1 | 0 | 0 | 116 | 0 | 130* | 100 | -5 | 101
Cc1ccc(-n2nc(C(=O)NCc3ccc(C)o3)c3c4ccccc4n(C)c3c2=O)cc1 | 25 | 3 | 0 | 109 | 0 | 103 | · | · | ·
Cc1ccc(Cl)cc1N1CCN(C(=O)CSc2ccsc2[N+](=O)[O-])CC1 | 0 | 0 | 0 | 102 | -1 | 133* | 94 | -7 | 95
O=S(=O)(c1ccc(Cl)cc1)N1CCCc2ccccc21 | · | · | 2 | 103 | 0 | 100 | · | · | ·
O=C1/C(=C/c2cccs2)N=C(c2cccs2)N1Nc1ccccc1 | -1 | 0 | -16 | 57*[inhibitor] | 0 | 88 | 78 | -8 | 103
N#CNC(=Nc1cccc(F)c1)SCc1cccc(F)c1 | -5 | 0 | 1 | 107 | 0 | 136* | 105 | 2 | 100
S=C(Nc1cccc(Cl)c1)N1CCN(c2ccccn2)CC1 | · | · | 0 | 107 | 0 | 102 | · | · | ·
C=C1CCN(CC(=O)OC)S(=O)(=O)c2ccccc21 | · | · | 2 | 92 | 0 | 96 | · | · | ·
Cc1cc(C)cc(NC(=O)CCN2CCCC2)c1 | 1 | 1 | -6 | 106 | 0 | 103 | · | · | ·
COC(=O)/C(N=Nc1c(C)n(C)n(-c2ccccc2)c1=O)=C(\C)O | -6 | 0 | 0 | 108 | 0 | 142* | 98 | -2 | 106
Cc1ccccc1OCCCC(=O)Nc1ccc(Br)cc1 | 32 | 1 | -21 | 0.0*[inhibitor] | 0 | 0.0*[inhibitor] | 112 | 8 | 109
CCOc1ccc(NC(=O)Nc2cc(C(C)C)ccc2C)cc1 | · | · | 1 | 84 | · | 82 | · | · | ·
Cc1ccc(C)n1-c1nnc(N2CCC(C(=O)NCCCN3CC(C)CC(C)C3)CC2)s1 (centres undefined) | · | · | 0 | 102 | 0 | 101 | · | · | ·
CCN(CC)S(=O)(=O)c1ccc(N2CCOCC2)c(NC(=O)CC(C)(C)C)c1 | · | · | -16 | 95 | 0 | 88 | · | · | ·
SMILES | ABCG2 inh | ABCB1 block | MEKK2 mut-MEK5 | MEKK2 WT-MEK5 | Efflux pump mplx | MEKK3 PB1 HTS | MEKK2wt confirm | MEKK2mut confirm | MEKK3 confirm
Brc1ccccc1OCCNCc1ccccc1 | 0 | 32 | -11 | 95 | 0 | 88 | · | · | ·
Cc1nn(Cc2cccc(C(=O)Nn3cc([N+](=O)[O-])cn3)c2)c(C)c1[N+](=O)[O-] | 4 | 1 | 0 | 104 | 0 | 128* | 96 | -12 | 97
NS(=O)(=O)c1ccc(NS(=O)(=O)c2ccc(NC(=S)Nc3ccccc3)cc2)cc1 | -1 | 0 | 1 | 99 | -1 | 4.0*[inhibitor] | 101 | -6 | 102
CCOC(=O)C1(CC2CCCCO2)CCN(C(=O)Nc2ccc(C(=O)OC)cc2)CC1 (centres undefined) | 1 | 0 | -9 | 91 | 0 | 97 | · | · | ·
CCN1CCN(Cc2ccc(NC(=O)c3cc(NC(=O)C(=O)c4c[nH]c5ccccc45)cc(OC)c3)cc2C(F)(F)F)CC1 | · | · | 131* | 195* | 0 | 109 | 227* | 146* | 112
COc1cc(/C=C2\SC(N)=NC2=O)cc(OC)c1 | · | · | -4 | 93 | 0 | 91 | · | · | ·
COc1ccc(C)cc1NS(=O)(=O)c1ccc2c(c1)N(C)CCO2 | · | · | -4 | 96 | 0 | 98 | · | · | ·
